The list is not random: actives were taken first. Their share in the collection is about 5.5%.
STAT3 inh = IL-6 driven STAT3 reporter inhibitors, primary screen, U3A cells, luciferase, luminescence, MLSCN library; inhibition, % at 5.5 µM; IL-6 STAT3-luciferase reporter; host cell line lacks STAT1; 190,000 compounds, 0.89% hits;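 active = inhibition above the mean inhibition across all screened compounds plus 3 SD, cut at about 44% in these data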;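 note: 0% = DMSO only wells and 100% = 100 µM nifuroxazide control wells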
STAT3 act = IL-6 driven STAT3 reporter potentiators, primary screen, U3A cells, luciferase, luminescence, MLSCN library; IL-6 STAT3-luciferase reporter; 100% = signal with IL-6 EC80 alone; AID 871, 2007; 190,000 compounds, 0.91% hits; activation (% of control), % at 5.6 µM;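 active = activation above the screen-wide mean of compound activation plus 3 SD, cut at about 130% in these data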;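 note: 0% = background luminescence of wells with medium and substrate only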
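Material: STAT3-luciferase reporter U3A cells; Probe or stimulus: IL-6 (33 ng/mL); Incubation: compound pre-incubation 1 h before IL-6, then 6 h stimulation at 37 °C; Technique: luminescence from STAT3-driven luciferase reporter; Evaluation: % activation versus median of IL-6-stimulated wells; Controls: IL-6-only high control.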
STAT1 blocker = STAT1 signaling inhibitors, primary screen, cell-based, HTS, luciferase reporter; NIH 3T3 STAT1-luciferase reporter, IFN-gamma, luminescence; inhibition, % at 5.5 µM; 200,000 compounds, 0.35% hits; AID 920, 2007;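 active = inhibition above a set limit, the mean inhibition across all tested compounds plus 3 SD, cut at about 34% in these data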;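 note: 0% = IFN-gamma with DMSO and 100% = IFN-gamma with 300 µM nifuroxazide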
STAT1 act = STAT1 signaling activators, primary screen, cell-based, HTS, luciferase reporter; NIH 3T3 STAT1-luciferase reporter, IFN-gamma, luminescence; 100% = IFN-gamma alone, no compound; 200,000 compounds, 2.6% hits; activation (% of control), % at 5.5 µM;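 active = activation above the screen-wide mean activation plus 3 SD, cut at about 130% in these data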;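 note: raw ratio to IFN-gamma control signal so 100% means no change and 0% no light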
HSV replic up = enhancers of HSV replication in host cells, fold increase, host cell viability; HSV replication augmentation in cells; 220,000 compounds, 0.005% hits; maximum fold increase; AID 1956, 2009; in the data active = maximum fold increase above about 1.5; inconclusive = no clear call, values can overlap the other calls; tested in PC3 cells
KCC2 mod = KCC2 cotransporter modulators, thallium flux, primary screen, cell-based, HEK293 KCC2, FluoZin-2 fluorescence, MLSMR | AID 1456, 2008 | 190,000 compounds, 2.2% hits | B-score of Tl+ flux slope (higher = more flux/activation; lower = inhibition) at 10 µM | KCC2 cells, thallium flux FluoZin-2 fluorescence;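 active = thallium flux slope and its plate-corrected score both differing from the plate sample mean at a set confidence after two filtering rounds, in either direction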;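 note: slope of fluorescence scaled to starting intensity during 10 to 20 s after thallium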
Target sequence (Q9H2X9 whole entry, looked up): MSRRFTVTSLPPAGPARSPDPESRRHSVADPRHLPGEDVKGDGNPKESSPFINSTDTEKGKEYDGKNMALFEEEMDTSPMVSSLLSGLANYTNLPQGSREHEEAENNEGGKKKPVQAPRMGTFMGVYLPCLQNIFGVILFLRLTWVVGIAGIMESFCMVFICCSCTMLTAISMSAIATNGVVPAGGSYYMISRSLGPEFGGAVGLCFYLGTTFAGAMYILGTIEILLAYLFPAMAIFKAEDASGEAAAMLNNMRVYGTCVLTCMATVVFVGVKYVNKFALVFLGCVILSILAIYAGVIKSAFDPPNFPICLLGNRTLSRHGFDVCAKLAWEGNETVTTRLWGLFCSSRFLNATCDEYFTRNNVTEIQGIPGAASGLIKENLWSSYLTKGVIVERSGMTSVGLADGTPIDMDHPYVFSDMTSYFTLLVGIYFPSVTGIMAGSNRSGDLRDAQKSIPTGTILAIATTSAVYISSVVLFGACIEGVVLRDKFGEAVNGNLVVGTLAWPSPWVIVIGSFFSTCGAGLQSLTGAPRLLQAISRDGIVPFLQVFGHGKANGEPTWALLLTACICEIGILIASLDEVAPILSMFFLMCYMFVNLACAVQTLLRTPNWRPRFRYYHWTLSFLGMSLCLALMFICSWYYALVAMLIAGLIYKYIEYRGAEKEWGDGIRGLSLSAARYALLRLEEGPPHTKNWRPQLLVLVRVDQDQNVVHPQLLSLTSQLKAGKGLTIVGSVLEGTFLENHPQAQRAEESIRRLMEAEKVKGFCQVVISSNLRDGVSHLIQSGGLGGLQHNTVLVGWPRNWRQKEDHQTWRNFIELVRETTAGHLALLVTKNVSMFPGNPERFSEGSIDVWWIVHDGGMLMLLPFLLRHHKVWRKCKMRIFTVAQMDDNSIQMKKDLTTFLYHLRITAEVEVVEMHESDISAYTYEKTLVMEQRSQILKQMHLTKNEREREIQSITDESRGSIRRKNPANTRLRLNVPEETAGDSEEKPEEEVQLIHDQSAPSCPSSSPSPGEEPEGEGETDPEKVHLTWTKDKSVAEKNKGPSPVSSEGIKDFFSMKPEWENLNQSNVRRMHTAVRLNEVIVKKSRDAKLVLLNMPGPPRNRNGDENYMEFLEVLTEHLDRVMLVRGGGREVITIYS
KCC2 secondary = KCC2 modulators in sodium-free buffer, confirmation, cell-based, HEK293 KCC2, thallium flux, secondary assay; shares compounds with KCC2 mod; FluoZin2 fluorescence; hits give high values; normalised thallium flux (F/F0 slope) at 10 µM; 3,700 compounds, 15% hits;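 active = thallium flux slope above the same plate's solvent-only control mean plus 3 SD; inconclusive = the two replicate wells disagree; inactive = no significant difference from solvent-only control wells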
KCC2 bumet counter = thallium flux persisting under bumetanide in KCC2 cells, confirmation, counter-screen for KCC2 modulator project, cell-based, HEK293 KCC2, FluoZin2, secondary assay 3; HEK293-KCC2 + bumetanide/ouabain; hits give high values; normalized thallium flux at 10 µM; 3,700 compounds, 49% hits; shares compounds with KCC2 mod; AID 1714, 2009;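 active = thallium entry rate above the same plate's blocked-transporter control wells by more than 3 SD; inconclusive = the two repeat wells disagree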;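 note: raw slope of fluorescence over initial fluorescence between 10 and 20 s after thallium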
KCC2 sec2 = KCC2 modulators without ouabain present, confirmation, cell-based, HEK293 KCC2, thallium flux, FluoZin2, secondary assay 2. normalized thallium flux at 10 µM. shares compounds with KCC2 mod. thallium flux FluoZin2 fluorescence; actives lie on both sides; F/F0 rise rate, 10–20 s post-thallium. 3,700 compounds, 23% hits. AID 1715, 2009;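 active = thallium flux slope more than 3 SD above or below the plate's solvent-only control mean, mostly below; inconclusive = the two repeat wells disagreed; inactive = no significant shift from solvent-only controls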;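 note: raw slope with 0.1% DMSO as baseline and bumetanide as block control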
HEK counter1 = thallium flux modulation in parental HEK cells, confirmation, counter-screen for KCC2 modulator project, cell-based, counterscreen 1. HEK293 parental cells, thallium flux FluoZin2, ouabain; baseline-ratio fluorescence slope, 10–20 s after thallium. shares compounds with KCC2 mod. thallium flux rate (normalised fluorescence) at 10 µM. 3,700 compounds, 46% hits;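 active = thallium flux rate significantly above the same plate's solvent-only control wells, beyond their mean plus 3 SD; inconclusive = the two replicate wells gave conflicting results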
KCC2 retest ouab = KCC2 inhibitors and activators, ouabain retest, confirmation, HEK-KCC2 cells. shares compounds with KCC2 mod. HEK293-KCC2, thallium flux FluoZin2 fluorescence; bidirectional: low = inhibitor, high = activator. raw Tl+ flux slope (below DMSO = inhibition, above = activation) at 10 µM. 3,700 compounds, 48% hits. AID 1717, 2009;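 active = thallium flux slope beyond 3 SD from same-plate DMSO control mean in most replicates, usually higher, sometimes lower; inconclusive = repeat tests gave conflicting results; inactive = no significant difference from controls in most replicates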;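 note: slope of initial-normalized fluorescence between seconds 10 and 20 after thallium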
HEK counter2 = native HEK Tl+ uptake effects, second counter-screen – HEK cells, counterscreen 2, counter-screen for KCC2 modulator project, confirmation. HEK293 parental, thallium flux FluoZin-2 fluorescence slope. AID 1718, 2009. shares compounds with KCC2 mod. thallium flux slope at 10 µM. 3,700 compounds, 33% hits;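 active = thallium flux slope above the same plate's solvent-control mean plus 3 SD in both duplicate wells; inconclusive = duplicate wells that disagreed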;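 note: run without ouabain in cells lacking the KCC2 cotransporter; slope of fluorescence scaled to its starting value between 10 and 20 s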
Active calls of the source: *; i = inactive; ? = inconclusive; nt = no result given.

SMILES	STAT3 inh	STAT3 act	STAT1 blocker	STAT1 act	HSV replic up	KCC2 mod	KCC2 secondary	KCC2 bumet counter	KCC2 sec2	HEK counter1	KCC2 retest ouab	HEK counter2
CCOc1ccc2nc(N3C(=O)/C(=C/c4ccc(Cl)cc4)NC3=S)sc2c1	-18.2	115.3	-10.1	109.2	i	18.8*	0.00725	0.0455*	0.0493*	0.0628*	0.0483*	0.0466*
O=C(NC(=S)Nc1nc2ccc(F)cc2s1)c1ccco1	-68.8	156.9*	-31.5	130.3*	i	40.7*	?	0.128*	0.0966*	0.0917*	0.112*	0.0886*
C/C(Cl)=C\Cn1c(O)c(N=O)c2ccccc21	-1.7	104.5	-2.6	100.4	i	-1.39	nt	nt	nt	nt	nt	nt
CC1CCCC(NC(=O)CSc2ccc(F)cc2)C1C (centres undefined)	5.4	102.7	-4.6	104.5	i	-0.386	nt	nt	nt	nt	nt	nt
CC(C)(C)OC(=O)N1CCN(C(=O)Nc2ccc3c(c2)OCCO3)CC1	4.9	99.9	-5.1	104.7	i	0.564	nt	nt	nt	nt	nt	nt
O=C(Nc1nc(-c2cccc([N+](=O)[O-])c2)cs1)C(c1ccccc1)c1ccccc1	13.4	94.0	-2.0	101.8	i	0.309	nt	nt	nt	nt	nt	nt
NC(=O)COC(=O)CC1CC2CCC1C2 (centres undefined)	-7.4	110.6	-11.8	109.4	i	0.0351	nt	nt	nt	nt	nt	nt
O=C(Oc1cc(=O)n2ccccc2n1)c1ccccc1	-8.4	104.9	-0.6	100.5	i	-4.28*	0.0122*	0.00737	0.0284	0.00564*	0.0205	0.00945
O=C(O)c1ccc(NC2=C(Cl)C(=O)c3ccccc3C2=O)cc1	nt	nt	nt	nt	i	-6.5*	0.0105	0.00935*	0.0352	0.00358	0.0171*	0.0113
O=C(Cc1csc(-c2ccccc2)n1)NCc1ccc(F)cc1	2.2	102.8	5.3	95.2	i	-5.22*	0.00906	0.00623	0.0297*	0.00361	0.0157*	0.0111
CN1CCN(C(=O)c2cc(COc3c(F)cccc3F)on2)CC1c1ccccc1 (centres undefined)	-4.4	105.0	-5.0	103.6	i	-4*	0.00714	0.00475	0.0331	0.00669	0.0152*	0.0117
CC(=O)c1cccc(NC(=S)NC(=O)C(C)C)c1	1.3	100.2	-6.0	105.3	i	0.605	nt	nt	nt	nt	nt	nt
